# Screening data: PubChem, Broad Institute
# aSyn UTR inh – 5' untranslated region of α-synuclein, MLPCN primary screen; alpha-synuclein 5'UTR reporter, inhibitor activity; inhibition, % (tested at 7.5 µM); 300,000 tested, 0.82% active; in the data active = inhibition above about 60%; inconclusive = no clear call, values can overlap the other calls;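 also: H4 neuroglioblastoma cells stably carrying SNCA 5'UTR luciferase fusion; 0% = DMSO wells and 100% = positive control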
# LMP1 NFkB inh – inhibitors of Epstein-Barr LMP1-induced NF-kappaB reporter; LMP1-induced NF-kappaB luciferase reporter cells, luminescence; inhibition, % at 12.5 µM; 350,000 tested, 0.69% active; AID 504558; in the data active = inhibition above about 41%; inconclusive = no clear call, values can overlap the other calls;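 also: 0% = neutral control wells and 100% = reference inhibitor control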
# PAX8 inh HTS – inhibitors of PAX8 transcriptional activity in RMG-I cells | RMG-I TPO-luciferase reporter, SteadyGlo, 24 h | 360,000 tested, 1.2% active | inhibition, % at 12.6 µM;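 active = mean replicate inhibition at least 60% with every replicate also reaching 60%; inconclusive = only one of the two criteria is met; inactive = mean below 60% and not all replicates reaching 60%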;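 also: luciferase light reporting Pax8 driven TPO promoter activity; plate controls were median of neutral control wells for no effect and mitoxantrone controls for full effect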
# EWS-Fli block – blocks EWS/Fli oncoprotein-driven transcription; 350,000 tested, 0.67% active; A673 NR0B1-luciferase reporter, viability-normalised; inhibition, % at 12.6 µM;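 active = mean inhibition of at least 50% after viability correction, with every replicate also passing that limit; inconclusive = mean reaches 50% but only one of two replicates passes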;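 also: firefly luciferase signal divided by Alamar Blue viability fluorescence both relative to DMSO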
# Shn3 inh set2 – Schnurri-3 reporter inhibition in Clone20 osteoblasts; Clone20 osteoblast Shn3 3'UTR firefly luciferase, 24 h; 360,000 tested, 0.52% active; AID 588674; inhibition, % at 12.5 µM;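 active = mean inhibition of at least 75% with every replicate also reaching 75%; inconclusive = mean inhibition at least 75% but some replicate below; inactive = mean inhibition below 75%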;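 also: 0% = median of neutral control wells and 100% = pilot-screen positive control compound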
# FN deposit inh – fibronectin deposition inhibition; AH1F fibroblasts, Alexa488-fibronectin deposition fluorescence, overnight; inhibition, % at 12.6 µM; 350,000 tested, 0.086% active; AID 743247;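 active = mean inhibition across replicates of 30% or more, regardless of how many single replicates reach that level; inconclusive = mean under 30% yet at least half of replicates reach 30%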;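 also: positive control wells lacked labelled fibronectin entirely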
#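 Assay system: AH1F fibroblasts assembling fluorescent fibronectin matrix; Amount: 10000 AH1F cells per well; Buffer or medium: DMEM, 2% serum; Probe or stimulus: Alexa488-fibronectin, 24 nM final in well; Doses: single compound dose, delivered by pin transfer; Incubation: 1 h adhesion, overnight exposure; Measured by: fluorescence 485/525 nm; Read-out: fibronectin deposition inhibition.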
# The depositor's hits bear a star; ? = inconclusive; . = no result given. Shown are actives, neighbours in structure and some others; about 2.1% of the full set was active somewhere.
SMILES,aSyn UTR inh,LMP1 NFkB inh,PAX8 inh HTS,EWS-Fli block,Shn3 inh set2,FN deposit inh
CC(=O)Nc1ccc2c(c1)CC(=O)N(C)C[C@H](C)[C@H](CN(C)C)O2,.,.,.,.,.,-19
NC(=O)c1ccc(-c2noc(-c3cccc(Cl)c3)n2)cc1,.,1,-151,-93,-63,2
C/C(=N\NC(=O)COc1ccccc1-c1ccccc1)c1ccc(O)cc1O,51,30,42,19,92*,4
O=C(Oc1c(CN2CCOCC2)cc(Cl)c2cccnc12)c1ccccc1,45,11,41,31,69,.
Cc1ccc(S(=O)(=O)Nc2ccc3c(c2)C(=O)N([C@@H](C)CO)C[C@@H](C)[C@@H](CN(C)S(=O)(=O)c2ccc(F)cc2)OCCCC[C@@H](C)O3)cc1,.,.,68*,-8,.,.
C[C@@H]1CCCCO[C@H](CN(C)Cc2ccncc2)[C@H](C)CN([C@@H](C)CO)C(=O)c2cc(NC(=O)C3CCCCC3)ccc2O1,.,.,67*,?,.,6
COc1cccc(/C=C2\SC(=S)N(CCCC(=O)N(CCO)c3ccccc3)C2=O)c1,39,19,65*,49,-10,18
O=C(Nc1cccc(F)c1)N1C[C@@H]2[C@H](c3ccccc31)[C@H](CO)N2C(=O)c1cccnc1,.,.,-2,-11,.,-12
CCS(=O)(=O)c1ncc(Cl)c(C(=O)Nc2ccccc2OC)n1,4,-19,5,?,97*,7
COc1cc(C(=O)N/N=C(\C)c2ccccn2)cc(OC)c1OC,109*,13,-2,.,-3,-1
O=C(NC[C@H]1N[C@H](CO)[C@@H]1c1ccc(-c2cncnc2)cc1)C1CCCC1,.,.,.,12,.,-2
O=C1c2ccccc2C(=O)C1c1ccnc2ccccc12,89*,13,.,.,43,2
O=C(CCc1nnc(-c2ccc(-c3ccccc3)cc2)o1)NCCc1ccccn1,90*,25,-34,49,14,1
Cc1noc(C)c1NC(=O)N(C)C[C@H]1Oc2c(NS(C)(=O)=O)cccc2C(=O)N([C@@H](C)CO)C[C@H]1C,.,.,.,4,.,.
Nc1c(Br)cc2c(c1Br)C(O)c1ccccc1-2 (stereo unspecified),.,-2,4,3,94*,8
CC(C)C#Cc1ccc([C@H]2[C@H]3CN(C(=O)NC4CCCCC4)CC(=O)N3[C@H]2CO)cc1,.,.,.,-2,.,-9
C[C@H]1CN([C@@H](C)CO)C(=O)c2cc(-c3ccc(F)cc3)cnc2O[C@H]1CN(C)C(=O)Nc1ccccc1F,.,.,.,-10,.,-1
CCC(=O)N1[C@@H]2Cn3c(ccc(-c4ccccc4)c3=O)[C@H]1[C@@H](C(=O)N(C)C)[C@@H]2CO,.,.,-4,1,.,.
COc1ccc2ccccc2c1/C=N\NC(=O)c1cccnc1,15,.,12,1,2,-1
O=C(/C=C/Nc1ccc(F)cc1F)c1ccco1,24,15,-36,65*,-39,-3
Cc1ccc(-c2nnc(SCC(=O)Nc3ccccc3F)o2)cc1,92*,79*,59,85*,75,-4
Cc1nc2ccc3nc(NC(=O)C4COc5ccccc5O4)sc3c2s1 (stereo unspecified),3,-1,-10,-8,-14,-7
COc1ccc(-c2ccc3c(c2)S(=O)(=O)c2cccc(C(=O)NCc4cc(C)oc4C(F)(F)F)c2C3=O)cc1OC,.,86*,.,.,19,.
CCOC(=O)COc1cccc2c(=O)n(CC(=O)NCc3ccc(F)cc3)ccc12,75*,11,48,21,38,7
COCC(=O)Nc1ncc(S(=O)(=O)c2ccc([N+](=O)[O-])cc2)s1,5,-1,5,5,15,6
SMILES,aSyn UTR inh,LMP1 NFkB inh,PAX8 inh HTS,EWS-Fli block,Shn3 inh set2,FN deposit inh
COc1cccc(N2CCN(C(=O)c3ccc(CS(=O)c4ccccc4C)o3)CC2)c1 (stereo unspecified),108*,29,?,58*,24,-15
CC(=O)NCCNC(=O)C1Cc2c(-c3cccc(NC(C)=O)c3)ccnc2O1 (stereo unspecified),.,.,8,-11,-2,2
C[C@H](CO)N1C[C@H](C)[C@@H](CN(C)Cc2cccc(F)c2)Oc2ncc(C3=CCCC3)cc2C1=O,.,.,-4,-33,.,.
O=c1[nH]cnc2c1nnn2C1OC(CO)C(O)C1O (stereo unspecified),.,.,.,-11,-39,.
O=C(Nc1ccccc1)N[C@H]1CC[C@@H](CCn2cc(C3(O)CCCC3)nn2)O[C@H]1CO,.,.,13,5,.,-2
Cc1ccc(-c2nc3ncccc3o2)cc1NC(=O)c1sc2ccccc2c1Cl,11,38,.,7,85*,.
COc1cccc(-c2ccc([C@H]3[C@@H](C#N)N(C(=O)c4ccccn4)[C@H]3CO)cc2)c1,.,.,-1,-1,.,2
O=C(COC(=O)c1ccccc1C(=O)c1ccc(Cl)c([N+](=O)[O-])c1)NC1CC1,-23,50*,33,63*,70,25
S=c1[nH]nc(C2CCCCC2)n1/N=C/c1ccncc1,24,48*,-57,-14,-7,7
CCCCCC(=O)N/N=C(\C)c1ccc(N2CCCCC2)cc1,-65,-2,126*,-20,-30,4
C[C@H](CO)N1C[C@H](C)[C@H](CN(C)S(=O)(=O)c2ccc(Cl)cc2)OCCCC[C@H](C)Oc2ccc(NC(=O)Nc3ccccc3)cc2C1=O,.,.,65*,-2,.,.
C[C@H]1CN([C@@H](C)CO)C(=O)c2cc(C#Cc3cccc(F)c3)cnc2O[C@H]1CN(C)C(=O)C1CCOCC1,.,.,.,-10,.,.
O=C(C1CC1)N1CC2(C1)[C@H](c1ccccc1)[C@@H](CO)N2Cc1cncnc1,.,.,1,8,.,.
COc1cccc(S(=O)(=O)N2CC[C@@H]3[C@@H](CO)Nc4ccc(-c5ccccc5OC)cc4[C@@H]32)c1,.,.,80*,5,.,-14
COCC(=O)Nc1ccc2c(c1)C(=O)N(C)[C@@H]1CC[C@H](CC(=O)Nc3ccccc3)O[C@H]1CO2,.,.,10,-6,.,-7
COc1ccc(/C=C2\SC(=S)N(CCCC(=O)N3CCCCC3CCO)C2=O)cc1 (stereo unspecified),68*,7,75*,.,8,2
C[C@H](CO)N1C[C@H](C)[C@@H](CN(C)S(=O)(=O)c2ccc(Cl)cc2)Oc2ccc(NC(=O)Nc3ccc(C(F)(F)F)cc3)cc2CC1=O,.,.,.,2,.,.
CCSc1cc(N2CCCC2)nc(-c2ccc(Cl)cc2)n1,.,-4,-35,-4,-4,7
Cn1cc(/C=C(\C(=O)O)C(C(=O)O)=C2CCCCC2)c2ccccc21,0,-9,95*,8,9,-4
CN1C[C@@H]2[C@@H]3C(=O)N(Cc4ccccc4)C(=O)[C@@H]3[C@](Cc3ccccc3)(C1=O)N2C(=O)c1ccc(C(C)(C)C)cc1,.,13,99*,21,50,1
COc1cccc(CNc2ncc(C(=O)Nc3cc(OC)c(OC)c(OC)c3)c(C)n2)c1,-22,9,33,52*,17,18
O=C(N[C@H]1CC[C@H](CCNC(=O)c2ccccc2F)O[C@@H]1CO)c1cnccn1,.,.,-3,1,.,-8
